Laboratory results reported in ChEMBL document CHEMBL1152220, “Discovery of a highly orally bioavailable c-5-[6-(4-Methanesulfonyloxyphenyl)hexyl]-2-methyl-1,3-dioxane-r-2-carboxylic acid as a potent hypoglycemic and hypolipidemic agent” (Bioorg Med Chem Lett, 2008).
One block for each molecule: values may come before it. Active and inactive are the calls of the source. The calls are words filed in the database; no cut-off is given here.

How the values were obtained:
[1] = target: T1, Peroxisome proliferator-activated receptor gamma (Homo sapiens) (UniProt P37231); assay: (§1) Agonist activity at human PPARgamma ligand binding domain expressed in human HepG2 cells co-transfected with PPRE3-TK-luc assessed as induction of beta-galactosidase activity by transactivation assay; assay type: cell-based
T1 sequence (whole entry): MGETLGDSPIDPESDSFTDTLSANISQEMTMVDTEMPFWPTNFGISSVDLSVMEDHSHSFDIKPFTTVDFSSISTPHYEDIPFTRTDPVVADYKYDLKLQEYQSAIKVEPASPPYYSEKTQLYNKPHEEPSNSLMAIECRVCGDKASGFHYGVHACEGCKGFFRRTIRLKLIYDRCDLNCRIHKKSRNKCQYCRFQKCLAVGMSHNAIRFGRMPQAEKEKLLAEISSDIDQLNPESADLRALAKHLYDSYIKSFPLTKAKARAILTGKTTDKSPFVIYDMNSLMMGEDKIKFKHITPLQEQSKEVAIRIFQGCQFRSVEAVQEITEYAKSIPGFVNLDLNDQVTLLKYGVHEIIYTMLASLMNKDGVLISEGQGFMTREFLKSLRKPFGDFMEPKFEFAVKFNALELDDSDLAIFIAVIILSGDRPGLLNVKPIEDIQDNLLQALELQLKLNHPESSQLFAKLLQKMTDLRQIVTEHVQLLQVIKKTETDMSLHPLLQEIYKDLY
How it was run: (§2)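 HepG2 cells were transfected with a pSG5 vector carrying hPPARα or hPPARγ cDNA and cotransfected with PPRE3-TK-luc. Firefly luciferase was measured with a commercial assay, and β-galactosidase was read on an ELISA reader. Activity is expressed as fold induction. Single-point testing was at 10 µM for hPPARα and 0.2 µM for hPPARγ, with EC50 given elsewhere.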

[2] = target: T2, Peroxisome proliferator-activated receptor alpha (Homo sapiens, UniProt Q07869); assay: Agonist activity at human PPARalpha ligand binding domain expressed in human HepG2 cells co-transfected with PPRE3-TK-luc assessed as induction of beta-galactosidase activity by transactivation assay; assay type: cell-based
T2 sequence (Q07869 whole entry): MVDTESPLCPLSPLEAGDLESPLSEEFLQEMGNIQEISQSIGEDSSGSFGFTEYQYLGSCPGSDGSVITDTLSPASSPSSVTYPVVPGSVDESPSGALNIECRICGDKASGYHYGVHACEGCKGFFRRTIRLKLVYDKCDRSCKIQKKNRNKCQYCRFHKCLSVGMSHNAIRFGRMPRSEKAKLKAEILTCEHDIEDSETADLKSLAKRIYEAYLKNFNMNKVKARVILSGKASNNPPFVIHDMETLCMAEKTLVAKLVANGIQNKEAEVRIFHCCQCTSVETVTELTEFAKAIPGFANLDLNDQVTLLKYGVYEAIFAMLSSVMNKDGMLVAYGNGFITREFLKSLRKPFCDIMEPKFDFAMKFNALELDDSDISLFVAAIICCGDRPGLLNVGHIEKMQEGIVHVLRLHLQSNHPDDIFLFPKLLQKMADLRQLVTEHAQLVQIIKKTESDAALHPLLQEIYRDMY
How it was run: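 HepG2 cells were transfected with a pSG5 vector carrying hPPARα or hPPARγ cDNA and cotransfected with PPRE3-TK-luc. Firefly luciferase was measured with a commercial assay, and β-galactosidase was read on an ELISA reader. Activity is expressed as fold induction.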

[3] = system: Mus musculus; assay: Reduction of triglyceride level in Swiss albino mouse serum at 10 mg/kg/day, po for 6 days relative to control; assay type: functional; design: scale not given: the % may be the effect or the level left
How it was run: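 Male Swiss albino mice aged 6–8 weeks were dosed orally at 10 mg/kg/day for 6 days. Serum triglyceride is reported as % change relative to vehicle controls, as the mean of n = 6.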

[4] = target: T3, Peroxisome proliferator-activated receptor alpha (Homo sapiens) (UniProt Q07869); assay: Agonist activity at human PPARalpha ligand binding domain expressed in human HepG2 cells co-transfected with PPRE3-TK-luc assessed as induction of beta-galactosidase activity at 10 uM by transactivation assay; assay type: cell-based; how it was run: as §2
T3 sequence (whole entry): T2 sequence (Q07869 whole entry)

[5] = target: T4, Peroxisome proliferator-activated receptor gamma (Homo sapiens, UniProt P37231); assay: as §1; assay type: cell-based; how it was run: as §2
T4 sequence (P37231 whole entry): T1 sequence (whole entry)

[6] = system: Rattus norvegicus; assay: Hypolipidemic activity in high cholesterol fed Sprague-Dawley rat assessed as reduction of total cholesterol level at 3 mg/kg/day for 4 days relative to control; design: scale not given: the % may be the effect or the level left
[7] = system: Mus musculus; assay: Hypolipidemic activity in db/db mouse assessed as reduction of triglyceride level at 3 mg/kg/day for 6 days relative to control; assay type: functional; design: scale not given: the % may be the effect or the level left
How it was run: (§3)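 Male db/db mice aged 6–8 weeks were dosed daily for 6 days. Plasma glucose and triglycerides were measured, and results are reported as % change relative to vehicle-treated controls.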

[8] = system: Rattus norvegicus; assay: Hypolipidemic activity in high cholesterol fed Sprague-Dawley rat assessed as effect on HDL-C level at 3 mg/kg/day for 4 days relative to control
[9] = system: Rattus norvegicus; assay: Hypolipidemic activity in high cholesterol fed Sprague-Dawley rat assessed as reduction of LDL-C level at 3 mg/kg/day for 4 days relative to control; design: scale not given: the % may be the effect or the level left
[10] = system: Rattus norvegicus; assay: Hypolipidemic activity in high cholesterol fed Sprague-Dawley rat assessed as reduction of triglyceride level at 3 mg/kg/day for 4 days relative to control; design: scale not given: the % may be the effect or the level left
[11] = system: Mus musculus; assay: Hypoglycemic activity in db/db mouse assessed as reduction of plasma glucose level at 3 mg/kg/day for 6 days relative to control; assay type: functional; design: scale not given: the % may be the effect or the level left; how it was run: as §3
[12] = Half life in Wistar rat at 30 mg/kg, po; assay type: ADME, organism-based; design: dose 30 mg/kg, route oral; conditions: in vivo
[13] = Tmax in Wistar rat at 30 mg/kg, po; assay type: ADME, organism-based; design: dose 30 mg/kg, route oral; conditions: in vivo
[14] = system: Rattus norvegicus; assay: (§4) AUC (0 to infinity) in Wistar rat at 30 mg/kg, po; assay type: ADME, organism-based, Plasma; design: time infinity, dose 30 mg/kg, route oral; conditions: in vivo
[15] = system: Rattus norvegicus; assay: (§5) Cmax in Wistar rat at 30 mg/kg, po; assay type: ADME, organism-based; design: dose 30 mg/kg, route oral; conditions: in vivo
[16] = as §4; assay type: ADME, organism-based, Plasma; design: time infinity, dose 30 mg/kg, route oral; conditions: Wistar, plasma
[17] = as §5; assay type: ADME, organism-based; design: dose 30 mg/kg, route oral; conditions: Wistar, in vivo

SMILES: CSc1ccc(CCCC[C@H]2CO[C@@](C)(C(=O)O)OC2)cc1
Activity [3]: -14% | fold change (FC) [4]: 4

SMILES: C[S+]([O-])c1ccc(CCCC[C@H]2CO[C@@](C)(C(=O)O)OC2)cc1 (stereo not given in full)
Activity [3]: -12% | fold change (FC) [4]: 2

SMILES: C[C@]1(C(=O)O)OC[C@@H](CCCCc2ccc(F)cc2)CO1
Activity [3]: -9% | fold change (FC) [4]: 2.3

SMILES: CCO[C@@H](Cc1ccc(OCCc2ccc(OS(C)(=O)=O)cc2)cc1)C(=O)O [TESAGLITAZAR]
EC50 [5]: 0.013 µM | EC50 [2]: 0.82 µM | Activity [6]: -59% | Activity [7]: -60% | Activity [8]: 18% | Activity [3]: -79% | Activity [9]: -31% | Activity [10]: -51% | Activity [11]: -54%

SMILES: CS(=O)(=O)c1ccc(CCCC[C@H]2CO[C@@](C)(C(=O)O)OC2)cc1
Activity [3]: -7% | fold change (FC) [4]: 1

SMILES: C[C@]1(C(=O)O)OC[C@@H](CCCCc2ccc(OCc3ccccc3)cc2)CO1
Activity [3]: -25% | fold change (FC) [4]: 2.3

SMILES: Cc1ccc(-c2nc(CCCC[C@H]3CO[C@@](C)(C(=O)O)OC3)c(C)o2)cc1
EC50 [5]: 7 µM | Activity [6]: -49% | half-life [12]: 1.5 h | Activity [7]: -54% | Tmax [13]: 0.67 h | Activity [8]: 88% | Activity [3]: -67% | Activity [9]: -68% | AUC [14]: 99 µg·h/mL | Activity [10]: -54% | Cmax [15]: 41 µg/mL | Activity [11]: -44%

SMILES: Cc1cccc(Nc2cc(Cl)nc(SCC(=O)O)n2)c1C
fold change (FC) [4]: 3.3

SMILES: CS(=O)(=O)Oc1ccc(CCCCCC[C@H]2CO[C@@](C)(C(=O)O)OC2)cc1
EC50 [5]: 15 µM | EC50 [2]: 15 µM | Activity [6]: -56% | half-life [12]: 12 h | Activity [7]: -50% | Tmax [13]: 4 h | Activity [8]: 51% | Activity [3]: -71% | Activity [9]: -46% | AUC(0-inf) [16]: 1490 µg·h/mL | Activity [10]: -63% | Cmax [17]: 127 µg/mL | Activity [11]: -53%

SMILES: CS(=O)(=O)Oc1ccc(CCCCC[C@H]2CO[C@@](C)(C(=O)O)OC2)cc1
Activity [1]: inactive | EC50 [2]: 2.5 µM | Activity [3]: -28%

Second part, led by results:

Activity [1]: inactive | EC50 [2]: 20 µM | fold change (FC) [4]: 3
SMILES: CS(=O)(=O)Oc1ccc(CCCC[C@H]2CO[C@@](C)(C(=O)O)OC2)cc1
Activity [3]: -32%

fold change (FC) [4]: 2.5
SMILES: COc1ccc(CCCC[C@H]2CO[C@@](C)(C(=O)O)OC2)cc1
Activity [3]: -11%

fold change (FC) [4]: 1.2
SMILES: C[C@]1(C(=O)O)OC[C@@H](CCCCc2ccc(O)cc2)CO1
Activity [3]: -15%

fold change (FC) [4]: 3.2
SMILES: Cc1ccc(CCCC[C@H]2CO[C@@](C)(C(=O)O)OC2)cc1
Activity [3]: -22%

fold change (FC) [4]: 2.6
SMILES: C[C@]1(C(=O)O)OC[C@@H](CCCCc2ccc(Cl)cc2)CO1
Activity [3]: -10%
